The results in this text go back to the array DNA melting data of Ke et al. (doi:10.1101/2024.01.08.574731).

The nature of data set [1]: folding enthalpy; higher = less favourable; fluorescence melt of hairpins on a sequencing array, two-state fit. The conditions noted are these: sodium 0.088 M. The method, boiled down:
(§1)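 Bootstrapped two-state fits yielded melting temperature and folding enthalpy for library hairpins. Cy3 fluorescence, with annealed Cy3 and quencher oligos, was imaged on a sequenced MiSeq flow cell in 50 mM Na-HEPES pH 8.0, 25 mM NaCl in 2.5 °C steps up to 60 °C, and normalised to pre-quench Cy3 and to control constructs. Four replicates were combined by inverse variance, and fitted temperatures were raised by 9.35 °C to match UV melts.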

Data set [2] in a line: melting temperature; fluorescence melt of hairpins on a sequencing array, two-state fit, raised by 9.35 °C to match UV melts. The conditions noted are these: sodium 0.088 M. The method, boiled down:
as §1

With GTCTGCTCGAAAGAGGAC (((..(((....)))))), the folding enthalpy in data set [1] was -18.1 kcal/mol. Besides, the Tm in data set [2] is 31.3 °C.
On the same counts, the results for GTCTGGAAACAGAC (((((....))))) are -27.8 kcal/mol and 52.4 °C.
For GTCTGGCGAAAGCCCGAC (((.(((....))).))), the folding enthalpy in data set [1] is -25.7 kcal/mol. The Tm in data set [2] amounted to 52.2 °C.
GTCTGGGGAAACCTGGAC (((..((....))..))): in data set [1], the folding enthalpy was -23.9 kcal/mol. In addition, the Tm in data set [2] is 41 °C.
As for GTCTGTCGAAAGACGGAC (((.(((....))).))), in data set [1], the folding enthalpy is -36.6 kcal/mol. In data set [2], the Tm was 63.2 °C.
Consider GTCTGTCGAAAGACTGAC (((.(((....))).))), for which the folding enthalpy in data set [1] is -39.4 kcal/mol. Also, the Tm in data set [2] was found to be 54.4 °C.
With GTCTTACCGAAAGGTGAC (((..(((....)))))), in data set [1], the folding enthalpy was -13.9 kcal/mol. Besides, the Tm in data set [2] stood at 35.7 °C.
Consider GTCTTACGAAAGTAGAC (((.(((....)))))), for which, in data set [1], the folding enthalpy was -23.8 kcal/mol. The Tm in data set [2] came to 43.4 °C.
On the same counts, the results for GTCTTAGCGAAAGCTGAC (((..(((....)))))) are -14.9 kcal/mol and 39 °C.
As for GTCTTAGGAAACTAGGAC (((.(((....))).))), in data set [1], the folding enthalpy is -33.8 kcal/mol. Further, in data set [2], the Tm amounted to 38.4 °C.
For the sequence GTCTTCCGAAAGGAGGAC (((.(((....))).))), the folding enthalpy in data set [1] was -38.2 kcal/mol. Also, the Tm in data set [2] was 54.5 °C.
With GTCTTCGAAAGAAAGGAC ((((((....)))..))), the folding enthalpy in data set [1] is -10.7 kcal/mol. For the same sequence, the Tm in data set [2] is 26.7 °C.
For GTCTTCGAAAGAAGGGAC ((((((....)))..))) the same measures were -14.1 kcal/mol and 32.9 °C.
Regarding GTCTTCGAAAGAATTGAC ((((((....)))..))), the folding enthalpy in data set [1] is -10.7 kcal/mol. Also, the Tm in data set [2] stood at 26.2 °C.
With GTCTTCGGAAACGAAGGC (.(((((....))))).), the folding enthalpy in data set [1] was -32.9 kcal/mol. Further, the Tm in data set [2] was 53.8 °C.
On the same counts, the results for GTCTTTACGAAAGTAGAC (((..(((....)))))) are -17.4 kcal/mol and 31.8 °C.
Take GTCTTTCGAAAGAAGGAC (((.(((....))).))): the folding enthalpy in data set [1] was -31.5 kcal/mol. The Tm in data set [2] worked out at 47.4 °C.
For GTCTTTCGAAAGAATGAC (((.(((....))).))) the same measures were -36.6 kcal/mol and 45.2 °C.
On to GTCTTTGAAAAAAGAC ((((((....)))))), for which, in data set [1], the folding enthalpy is -31.1 kcal/mol. For the same sequence, the Tm in data set [2] came to 48 °C.
As to GTCTTTGGAAACAAAGAC (((((((....))))))), the folding enthalpy in data set [1] is -42.3 kcal/mol. For the same sequence, the Tm in data set [2] was found to be 56.5 °C.
Consider GTCTTTGGAAACAAGGAC (((.(((....))).))), for which the folding enthalpy in data set [1] was -31.1 kcal/mol. In data set [2], the Tm came out at 41.5 °C.
For GTCTTTGGAAACAGAGAC ((((.((....)).)))) the same measures were -26 kcal/mol and 37.3 °C.
As to GTCTTTTCGAAAGAAGAC (((..(((....)))))), the folding enthalpy in data set [1] is -18.7 kcal/mol. Also, the Tm in data set [2] amounted to 31.6 °C.
Turning to GTGAAAGCGAAAGCTCAC (((..(((....)))))), in data set [1], the folding enthalpy was -23.9 kcal/mol. In addition, the Tm in data set [2] was 47.6 °C.
As for GTGAACCGAAAGGTCAC (((.(((....)))))), the folding enthalpy in data set [1] is -27.2 kcal/mol. Besides, in data set [2], the Tm was determined as 54.9 °C.
Consider GTGAACGAAAGTTCGCAC ((((((....)))..))), for which, in data set [1], the folding enthalpy was -16.4 kcal/mol. Besides, the Tm in data set [2] amounted to 51.3 °C.
In the case of GTGAACGGAAACGTCCAC (((.(((....))).))), in data set [1], the folding enthalpy was -31.9 kcal/mol. The Tm in data set [2] was found to be 45.1 °C.
Turning to GTGAAGCGAAAGCTCAC (((.(((....)))))), the folding enthalpy in data set [1] was -26.2 kcal/mol. The Tm in data set [2] came to 56 °C.
Consider GTGAAGGGAAACCTTCGC (.(((((....))))).), for which the folding enthalpy in data set [1] is -25.8 kcal/mol. Further, in data set [2], the Tm was 50.2 °C.
In the case of GTGAATGCGAAAGCACAC (((..(((....)))))), the folding enthalpy in data set [1] was -14.7 kcal/mol. The Tm in data set [2] was 40.7 °C.
As for GTGAATGGAAACATTCAC (((((((....))))))), in data set [1], the folding enthalpy was -45.6 kcal/mol. Moreover, the Tm in data set [2] amounted to 56.9 °C.
GTGAATGGAAACATTTGC (..((((....))))..): the folding enthalpy in data set [1] was -15.5 kcal/mol. In addition, the Tm in data set [2] amounted to 31.4 °C.
Take GTGAATGGAAACGTTCAC (((((.(....).))))): the folding enthalpy in data set [1] was -39.7 kcal/mol. Further, the Tm in data set [2] is 47.1 °C.
With GTGACAGGAAACTATCAC ((((.((....)).)))), the folding enthalpy in data set [1] was -19.4 kcal/mol. Besides, the Tm in data set [2] is 33.2 °C.
For GTGACAGGAAACTGTTGC (..((((....))))..) the same measures were -20.8 kcal/mol and 37.3 °C.
For GTGACCGAAAGGTACAC ((((((....))).))), the folding enthalpy in data set [1] is -19.4 kcal/mol. Moreover, the Tm in data set [2] amounted to 49.9 °C.
GTGACCGAAAGGTCCCAC ((((((....)))..))): the folding enthalpy in data set [1] was -8.57 kcal/mol. Moreover, the Tm in data set [2] amounted to 35.9 °C.
On the same counts, the results for GTGACCGAAAGGTGCCAC ((((((....)))..))) are -12.1 kcal/mol and 30.2 °C.
For the sequence GTGACGCCGAAAGGCCAC (((..(((....)))))), the folding enthalpy in data set [1] was -11.8 kcal/mol. In data set [2], the Tm was 45.2 °C.
As to GTGACGGGAAACCGCCAC (((.(((....))).))), the folding enthalpy in data set [1] was -42.1 kcal/mol. Further, the Tm in data set [2] was found to be 52.2 °C.
In the case of GTGACGGGAAACCGTTGC (..((((....))))..), the folding enthalpy in data set [1] is -17.6 kcal/mol. For the same sequence, the Tm in data set [2] is 45.4 °C.
On the same counts, the results for GTGACTGGAAACGGTTAC ((.((.(....).)).)) are -8.77 kcal/mol and 36.9 °C.
On the same counts, the results for GTGAGACCGAAAGGTCAC (((..(((....)))))) are -16.1 kcal/mol and 50.4 °C.
As for GTGAGAGGAAACTCTCAC (((((((....))))))), the folding enthalpy in data set [1] was -41.8 kcal/mol. Further, in data set [2], the Tm was found to be 61.7 °C.
Turning to GTGAGAGGAAACTCTTAC ((.((((....)))).)), the folding enthalpy in data set [1] is -30.9 kcal/mol. The Tm in data set [2] turned out to be 38.2 °C.
With GTGAGCCGAAAGGCCAC (((.(((....)))))), the folding enthalpy in data set [1] was -18.7 kcal/mol. For the same sequence, the Tm in data set [2] stood at 64.7 °C.
As for GTGAGCCGAAAGGCCCAC (((.(((....))).))), in data set [1], the folding enthalpy is -23.3 kcal/mol. Moreover, in data set [2], the Tm came to 55.3 °C.
With GTGAGCGAAAGCTATCAC ((((((....)))..))), the folding enthalpy in data set [1] was -18.3 kcal/mol. For the same sequence, the Tm in data set [2] came to 37.6 °C.
GTGAGCGAAAGCTCTCAC ((((((....)))..))): in data set [1], the folding enthalpy was -10 kcal/mol. In addition, in data set [2], the Tm was found to be 40.6 °C.
In the case of GTGAGCGAAAGCTGTCAC ((((((....)))..))), in data set [1], the folding enthalpy was -14.3 kcal/mol. Moreover, the Tm in data set [2] came out at 40.2 °C.
For GTGAGCGAAAGCTTACAC ((((((....)))..))) the same measures were -14 kcal/mol and 49 °C.
GTGAGCGGAAACGCCCAC (((.(((....))).))): the folding enthalpy in data set [1] is -23.7 kcal/mol. Further, the Tm in data set [2] was 51.1 °C.
For GTGAGCGGAAACGCTTGC (..((((....))))..) the same measures were -16.2 kcal/mol and 43.8 °C.
On to GTGAGGACGAAAGTCCAC (((..(((....)))))), for which the folding enthalpy in data set [1] was -13.9 kcal/mol. Also, the Tm in data set [2] is 47.9 °C.
Turning to GTGAGGCGAAAGCCACAC (((.(((....))).))), in data set [1], the folding enthalpy is -26.5 kcal/mol. Moreover, the Tm in data set [2] stood at 59.6 °C.
